# ChEMBL document CHEMBL3414559, “Novel C-4 heteroaryl 13-cis-retinamide Mnk/AR degrading agents inhibit cell proliferation and migration and induce apoptosis in human breast and prostate cancer cells and suppress growth of MDA-MB-231 human breast and CWR22Rv1 human prostate tumor xenografts in mice” (J Med Chem, 2015)
# Active and inactive are the calls of the source. No cut-off for these calls is given here.
# What was measured:
# [1] = test system: MDA-MB-231; assay: Growth inhibition of human MDA-MB-231 cells by MTT assay; format: functional
# Outline: (§1)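 Cells grown in RPMI 1640 with 10% FBS, plated at 2500 cells/well, treated across a dose range; growth read by MTT. GI50 taken from dose–response curves by nonlinear regression, at least three independent experiments.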
# [2] = test system: MDA-MB-468; assay: Growth inhibition of human MDA-MB-468 cells by MTT assay; format: functional; outline: as §1
# [3] = Growth inhibition of human SKBR3 cells by MTT assay; format: functional; settings: SK-BR-3; outline: as §1
# [4] = Growth inhibition of human CWR22Rv1 cells by MTT assay; format: functional, CWR22R; settings: 22Rv1; outline: as §1
# [5] = Growth inhibition of human PC3 cells by MTT assay; format: functional; settings: PC-3; outline: as §1
# [6] = test system: MCF7; assay: Reduction in Mnk2 protein expression in human MCF7 cells at 0.63 uM to 20 uM after 24 hrs by SDS-PAGE and Western blotting method; format: functional, cell-based
# Outline: (§2)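 Breast cancer cells in RPMI 1640 with 10% FBS treated 24 h at indicated concentrations, DMSO vehicle control; equal protein loaded on SDS–PAGE and immunoblotted for Mnk1, Mnk2, peIF4E, eIF4E and cleaved PARP; blots reprobed for GAPDH as loading control.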
# [7] = test system: MCF7; assay: Reduction in peIF4E protein expression in human MCF7 cells at 0.63 uM to 20 uM after 24 hrs by SDS-PAGE and Western blotting method; format: functional, cell-based
# Outline: (§3)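 MCF-7, MDA-MB-231 and MDA-MB-468 cells, kept in RPMI 1640 with 10% FBS, were exposed for 24 h to a range of concentrations, with DMSO vehicle controls. Equal protein from lysates was separated by SDS–PAGE and probed for Mnk1, Mnk2, peIF4E, eIF4E and cPARP. GAPDH reprobing served as loading control.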
# [8] = test system: MDA-MB-231; assay: Reduction in Mnk1 protein expression in human MDA-MB-231 cells at 0.63 uM to 20 uM after 24 hrs by SDS-PAGE and Western blotting method; format: functional, cell-based; outline: as §2
# [9] = test system: MDA-MB-231; assay: Reduction in Mnk2 protein expression in human MDA-MB-231 cells at 0.63 uM to 20 uM after 24 hrs by SDS-PAGE and Western blotting method; format: functional, cell-based; outline: as §2
# [10] = test system: MDA-MB-231; assay: Reduction in peIF4E protein expression in human MDA-MB-231 cells at 0.63 uM to 20 uM after 24 hrs by SDS-PAGE and Western blotting method; format: functional, cell-based; outline: as §3
# [11] = test system: MDA-MB-468; assay: Reduction in peIF4E protein expression in human MDA-MB-468 cells at 0.63 uM to 20 uM after 24 hrs by SDS-PAGE and Western blotting method; format: functional, cell-based; outline: as §3
# [12] = test system: MCF7; assay: Effect on total eIF4E protein expression in human MCF7 cells at 0.63 uM to 20 uM after 24 hrs by SDS-PAGE and Western blotting method; format: functional, cell-based; outline: as §2
# [13] = test system: MDA-MB-468; assay: Induction of apoptosis in human MDA-MB-468 cells assessed as increase in c-PARP formation at 0.63 uM to 20 uM after 24 hrs by SDS-PAGE and Western blotting method; format: functional, cell-based; outline: as §2
# [14] = test system: MCF7; assay: Induction of apoptosis in human MCF7 cells assessed as increase in c-PARP formation at 0.63 uM to 20 uM after 24 hrs by SDS-PAGE and Western blotting method; format: functional, cell-based; outline: as §2
# [15] = test system: MDA-MB-231; assay: Inhibition of cell migration of human MDA-MB-231 cells at 5 uM after 24 hrs by wound healing assay; format: functional, cell-based
# Outline: (§4)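 Cells (5 × 10⁵ per well) grown to confluence, monolayer scratched at time zero, then exposed to 5 μM for 24 h; initial and final wounds photographed at 100×.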
# [16] = test system: LNCaP; assay: Reduction in fAR protein expression in human LNCAP cells at 0.6 uM to 20 uM after 24 hrs by SDS-PAGE and Western blotting method; format: functional, cell-based
# Outline: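 LNCaP cells were treated for 24 h across 0.6–20 μM, with vehicle (DMSO) controls. Equal protein from lysates was run on SDS–PAGE and immunoblotted for fAR, Mnk1/2, peIF4E, cyclin D1 and cleaved PARP. Blots were reprobed for β-actin as loading control.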
# [17] = test system: LNCaP; assay: Reduction in Mnk1 protein expression in human LNCAP cells at 0.6 uM to 20 uM after 24 hrs by SDS-PAGE and Western blotting method; format: functional, cell-based
# Outline: (§5)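 LNCaP cells (RPMI 1640, 10% FBS) exposed 24 h to 0.6–20 μM, DMSO vehicle control; equal protein on SDS–PAGE, immunoblotted for fAR, Mnk1/2, peIF4E, cyclin D1 and cleaved PARP; β-actin reprobe for loading.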
# [18] = test system: LNCaP; assay: Induction of apoptosis in human LNCAP cells assessed as reduction in cyclin D1 levels at 0.6 uM to 20 uM after 24 hrs by SDS-PAGE and Western blotting method; format: functional, cell-based; outline: as §5
# [19] = test system: PC-3; assay: Inhibition of cell migration of human PC3 cells at 5 uM after 24 hrs by wound healing assay; format: functional, cell-based; outline: as §4
# [20] = test system: Mus musculus; assay: Toxicity in human MDA-MB-231 cells xenografted athymic nude mouse assessed as effect on body weight at 20 mg/kg, ip dosed once daily for 5 days per week for 28 days; settings: in vivo
# [21] = test system: Mus musculus; assay: Toxicity in human MDA-MB-231 cells xenografted athymic nude mouse assessed as induction of toxic signs at 20 mg/kg, ip dosed once daily for 5 days per week for 28 days; settings: in vivo
# [22] = test system: MDA-MB-231; assay: Antitumor activity against human MDA-MB-231 cells xenografted in nude mouse assessed as increase in Bad protein expression at 20 mg/kg, ip dosed once daily for 5 days per week for 28 days by SDS-PAGE and Western blotting method
# [23] = test system: MDA-MB-231; assay: Antitumor activity against human MDA-MB-231 cells xenografted in nude mouse assessed as reduction in Bcl2 protein expression at 20 mg/kg, ip dosed once daily for 5 days per week for 28 days by SDS-PAGE and Western blotting method
# [24] = test system: LNCaP; assay: Reduction in cell viability in human LNCAP cells at 5 uM after 72 hrs by MTT assay; format: functional, cell-based
# Outline: (§6)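 LNCaP cells transfected with 100 nM AR and/or Mnk1 siRNA (or scrambled control) by lipofection for 18 h, washed twice with PBS, returned to growth medium; drug added 24 h later, viability read by MTT after 72 h. Untransfected cells treated alike. Knockdown confirmed by immunoblot; three independent experiments, normalized to control cells.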
# [25] = test system: LNCaP; assay: Reduction in cell viability in human LNCAP cells in presence of AR siRNA at 2.5 uM and 5 uM after 72 hrs by MTT assay; format: functional, cell-based; outline: as §6
# [26] = Antitumor activity against human CWR22Rv1 cells xenografted in SCID mouse assessed as inhibition of tumor growth at 20 mg/kg, ip dosed once daily for 5 days per week for 28 days; format: functional, CWR22R; settings: 22Rv1, ip, route intraperitoneal, read-out: TGI
smiles,measurement,setting,value
CC1=C(/C=C/C(C)=C/C=C/C(C)=C\C(=O)NCc2ccc(O)cc2)C(C)(C)CCC1n1ccnc1 (centres undefined),GI50,[1],2.23 µM
same,GI50,[2],2.7 µM
same,GI50,[3],2.45 µM
same,GI50,[4],1860 nM
same,GI50,[5],3.54 µM
same,inhibition,[6],Dose-dependent effect
same,inhibition,[7],Dose-dependent effect
same,inhibition,[8],Dose-dependent effect
same,inhibition,[9],Dose-dependent effect
same,inhibition,[10],Dose-dependent effect
same,inhibition,[11],Dose-dependent effect
same,Activity,[12],inactive
same,Activity,[13],Dose-dependent effect
same,Activity,[14],Dose-dependent effect
same,inhibition,[15],Active
same,inhibition,[16],Dose-dependent effect
same,inhibition,[17],Dose-dependent effect
same,Activity,[18],Active
same,inhibition,[19],Active
same,Activity,[20],Non-toxic
same,Activity,[21],Non-toxic
same,Activity,[22],Active
same,Activity,[23],Active
CC1=C(/C=C/C(C)=C/C=C/C(C)=C\C(=O)Nc2cccc(F)c2)C(C)(C)CCC1n1ccnc1 (centres undefined),GI50,[1],8.51 µM
same,GI50,[2],6.76 µM
same,GI50,[3],17 µM
same,GI50,[4],2040 nM
same,GI50,[5],5.62 µM
same,inhibition,[6],Dose-dependent effect
same,inhibition,[7],Dose-dependent effect
same,inhibition,[8],Dose-dependent effect
same,inhibition,[9],Dose-dependent effect
same,inhibition,[10],Dose-dependent effect
same,inhibition,[11],Dose-dependent effect
same,Activity,[12],inactive
same,Activity,[13],Dose-dependent effect
same,Activity,[14],Dose-dependent effect
same,inhibition,[15],Active
same,inhibition,[16],Dose-dependent effect
same,inhibition,[17],Dose-dependent effect
same,Activity,[18],Active
same,inhibition,[19],Active
same,Activity,[24],Active
same,Activity,[25],Active
same,inhibition in vivo at 20 mg/kg,[26],61.2%
same,Activity,[20],Non-toxic
same,Activity,[21],Non-toxic
same,Activity,[22],Active
same,Activity,[23],Active
